Consider 11 compounds from ChEMBL document CHEMBL3044872, “Synthesis and quantitative structure-activity relationships of fluorine-containing 4,4-dihydroxylmethyl-2-aryliminooxazo(thiazo)lidines as trehalase inhibitors” (J Agric Food Chem, 2001).

Experiment [1] concerns Drosophila melanogaster. Kind of experiment: Insecticidal activity against adult Drosophila melanogaster cultured on compound-treated corn media assessed as inhibition of flight at 200 ppm after 48 hr relative to control. The class given is functional. The essentials:
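Wild-type adult flies fed corn medium containing compound for 48 h. Flies ether-anesthetized for 2 min and glued by the abdomen to the arm of a computer-monitored flight mill; flown at 25 °C under natural light. Inhibition % = (1 − treated flight distance/untreated flight distance) × 100.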

Experiment [2] relates to Drosophila melanogaster. Nature of the experiment: Larvicidal activity against Drosophila melanogaster at 200 ppm relative to control. Format: functional. Summed up: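 One hundred wild-type eggs placed on 8 cm3 yeast/corn meal/agar medium containing compound at 200 ppm, dissolved in DMSO.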
The target of the next experiment is T1, Uncharacterized protein (Sus scrofa, UniProt I3LIR5).
T1 sequence (I3LIR5 whole entry): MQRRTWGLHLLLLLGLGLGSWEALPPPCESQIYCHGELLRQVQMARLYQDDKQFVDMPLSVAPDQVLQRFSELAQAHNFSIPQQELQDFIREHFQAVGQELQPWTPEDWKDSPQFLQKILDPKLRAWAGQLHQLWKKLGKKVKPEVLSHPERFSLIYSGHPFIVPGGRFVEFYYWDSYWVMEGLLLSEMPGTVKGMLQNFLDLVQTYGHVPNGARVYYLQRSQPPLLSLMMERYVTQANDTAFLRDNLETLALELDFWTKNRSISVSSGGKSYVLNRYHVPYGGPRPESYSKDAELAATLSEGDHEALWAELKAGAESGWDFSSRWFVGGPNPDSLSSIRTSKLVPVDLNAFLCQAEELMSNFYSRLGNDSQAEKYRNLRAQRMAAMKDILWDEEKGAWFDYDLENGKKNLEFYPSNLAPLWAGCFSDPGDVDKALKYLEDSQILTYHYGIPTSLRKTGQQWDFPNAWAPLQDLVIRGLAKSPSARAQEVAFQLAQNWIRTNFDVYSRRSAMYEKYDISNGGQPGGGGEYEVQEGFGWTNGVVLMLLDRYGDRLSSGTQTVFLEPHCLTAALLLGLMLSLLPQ
Nature of the experiment: Inhibition of Sus scrofa (pig) trehalase using trehaloase as substrate incubated for 15 min prior to substrate addition measured after 1.5 hr by spectrophotometric analysis. The essentials: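 Porcine trehalase (1.08 µg) in […], pH 5.5, preincubated with compound in DMSO for 15 min at 37 °C. […] added, then incubated 1.5 h at 37 °C. Stopped with Ba(OH)2/Zn(OH)2 and centrifuged. Glucose measured by glucose oxidase/peroxidase/ABTS (30 min, room temperature), A660, against a glucose standard curve. At least 5 concentrations; expressed as pIC50.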

In the next experiment the target is T2, Trehalase (Bombyx mori, UniProt P32358).
T2 sequence (P32358 whole entry): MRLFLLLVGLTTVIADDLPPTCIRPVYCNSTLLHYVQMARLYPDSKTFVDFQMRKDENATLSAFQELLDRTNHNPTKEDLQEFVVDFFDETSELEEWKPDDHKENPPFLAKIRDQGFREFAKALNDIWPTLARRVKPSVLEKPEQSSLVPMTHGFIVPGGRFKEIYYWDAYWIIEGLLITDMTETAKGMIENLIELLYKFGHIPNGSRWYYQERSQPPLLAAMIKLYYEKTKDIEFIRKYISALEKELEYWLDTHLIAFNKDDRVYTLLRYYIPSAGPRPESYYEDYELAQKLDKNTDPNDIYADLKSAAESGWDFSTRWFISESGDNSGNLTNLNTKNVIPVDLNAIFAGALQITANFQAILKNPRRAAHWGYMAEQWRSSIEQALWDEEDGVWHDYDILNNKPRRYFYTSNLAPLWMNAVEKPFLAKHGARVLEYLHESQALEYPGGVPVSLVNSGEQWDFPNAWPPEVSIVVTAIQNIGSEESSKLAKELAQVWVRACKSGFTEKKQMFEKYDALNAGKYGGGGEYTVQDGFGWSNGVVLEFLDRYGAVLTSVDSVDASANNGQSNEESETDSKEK
Kind of experiment: Inhibition of Bombyx mori trehalase.

Turning to `OCC1(CO)CO/C(=N\c2ccc(F)cc2F)N1`, in the experiment on Drosophila melanogaster [1], the inhibition at 200 ppm was 2.7%. Also, the Activity in the experiment with Drosophila melanogaster [2] is reported as 17.2%. This compound had a concentration for half-maximal inhibition (IC50) at Uncharacterized protein of 891 µM.

Regarding `OCC1(CO)CS/C(=N\c2ccc(F)c(Cl)c2)N1`, in the experiment with Drosophila melanogaster [1], the inhibition at 200 ppm stood at 49.7%. The Activity in the experiment with Drosophila melanogaster [2] worked out at 76%. At Uncharacterized protein, this compound had an IC50 of 240 µM.

For the compound `OC[C@H]1O[C@H](NC2=N[C@@H]3[C@H](O2)[C@@H](O)[C@H](O)[C@]3(O)CO)[C@H](O)[C@@H](O)[C@@H]1O` [TREHAZOLIN], 49 nM corresponded to half-maximal inhibition on Trehalase (IC50).

Turning to `OCC1(CO)CO/C(=N\c2ccc(F)cc2)N1`, the inhibition at 200 ppm with Drosophila melanogaster [1] amounted to 35.7%. For the same compound, the Activity with Drosophila melanogaster [2] is on record as 56.3%. On Uncharacterized protein, inhibition was half-maximal at 263 µM (IC50).

For the compound `OCC1(CO)CO/C(=N\c2ccccc2F)N1`, in the experiment on Drosophila melanogaster [1], the inhibition at 200 ppm came to 30.7%. For the same compound, the Activity with Drosophila melanogaster [2] is given as 45.2%. For the same compound, the IC50 against Uncharacterized protein is 75.9 µM.

For `OCC1(CO)CS/C(=N\c2ccc(F)cc2F)N1`, in the experiment on Drosophila melanogaster [1], the inhibition at 200 ppm was 1.7%. Further, the Activity in the experiment with Drosophila melanogaster [2] was found to be 35.1%. The compound further showed an IC50 against Uncharacterized protein of 6170 µM.

Turning to `OCC1(CO)CO/C(=N\c2ccc(F)c(F)c2F)N1`, in the experiment on Drosophila melanogaster [1], the inhibition at 200 ppm was 16.6%. For the same compound, in the experiment on Drosophila melanogaster [2], the Activity is given as 50.4%. Moreover, the IC50 against Uncharacterized protein is 85.1 µM.

With `OCC1(CO)CS/C(=N\c2ccc(F)c(F)c2F)N1`, the inhibition at 200 ppm in the experiment with Drosophila melanogaster [1] came out at 26.9%. In the experiment on Drosophila melanogaster [2], this compound showed an Activity of 65.3%. Besides, it took 708 µM to reach half-maximal inhibition on Uncharacterized protein (IC50).

Turning to `OCC1(CO)CS/C(=N\c2ccccc2F)N1`, the inhibition at 200 ppm with Drosophila melanogaster [1] came out at 45.4%. The compound further returned an Activity in the experiment with Drosophila melanogaster [2] of 66.5%. The concentration for half-maximal inhibition (IC50) against Uncharacterized protein was 832 µM.

Consider `OCC1(CO)CO/C(=N\c2ccc(F)c(Cl)c2)N1`, for which the inhibition at 200 ppm in the experiment with Drosophila melanogaster [1] was 37.2%. Moreover, the Activity in the experiment on Drosophila melanogaster [2] came to 65%. Also, the IC50 on Uncharacterized protein was 35.5 µM.

Consider `OCC1(CO)CS/C(=N\c2ccc(F)cc2)N1`, for which the inhibition at 200 ppm with Drosophila melanogaster [1] amounted to 37.2%. The same compound registered an Activity in the experiment with Drosophila melanogaster [2] of 60.4%. On Uncharacterized protein, this compound showed an IC50 of 575 µM.

By inhibition is commonly meant the percentage by which the read-out fell short of the control. What is called IC50 is the concentration that gives 50% inhibition. Higher therefore signals weaker potency in that assay.
